The record followed here is ChEMBL document CHEMBL5653608 (Br J Pharmacol, 2011).

The nature of experiment [1]: Inhibition of EFS-induced contraction of human myometrium incubated for 60 mins. The class given is functional, tissue-based. In short, it runs like this: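 Human myometrial strips (donors aged 24–76) in a 15 mL Krebs bath at 37°C, under EFS at 15 V, 1.5 ms pulses, 10 s every 100 s, at a submaximal 15 Hz. Antagonist (10 or 100 nM) or vehicle was equilibrated for 60 min. Cumulative butaprost (0.1 nM–10 µM) or PGE2 (0.1 nM–3 µM) was given for at least five EFS responses per concentration. pKB was calculated from same-donor concentration ratios.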

Experiment [2] in a line: Inhibition of EFS-induced contraction of Beagle dog bronchiole. In kind it is functional, tissue-based, Canis lupus familiaris.
A short description of experiment [3]: Induction of relaxation in forskolin-induced carbachol pre-contracted C57BL/6 mouse trachea incubated for 30 mins. In kind it is functional, tissue-based. In short, it runs like this:
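Male C57BL/6 tracheal rings at 0.35 g tension in Krebs (95% O2/5% CO2, 37°C). Rings were precontracted with 10 µM carbachol before cumulative half-log PGE2 (0.1 nM–30 µM). Curves were repeated in the same ring after 30 min with 3 nM antagonist or DMSO, and 10 µM forskolin set maximal relaxation. pKB = log(CR−1) − log[B].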

Experiment [4] in a line: Induction of relaxation in […] C57BL/6 mouse trachea at 0.1 to 30 uM incubated for 30 mins relative to control (reference value: 21.6 +/- 8.8%). In kind it is functional. Details: scale not given: the % may be the effect or the level left. Particulars: dose 0.1-30 µM, 0.5 h.

The structures appear in SMILES notation.

Usually IC50 stands for the point on the concentration scale where inhibition reaches its midpoint. What is called EC50 is the concentration at which the effect is half-maximal. With `CCCC1([C@H](O)C/C=C/[C@H]2[C@H](O)CC(=O)[C@@H]2CCCCCCC(=O)OC)CCC1` [BUTAPROST], the IC50 in experiment [1] is 27.8 nM. The values for the EC50 in experiment [2] and in experiment [3] were 139 nM and 893 nM, respectively. Also, in experiment [4], the Activity stood at 69.1%.
